Source: PubChem BioAssay
Only some compounds are listed: those with a hit (about 2% of all), similar ones and a draw of the others.
UCH37 DUB inh: inhibitors of human UCH37 deubiquitinase, primary screen, biochemical, Ub-AMC cleavage, fluorescence; AID 588478, 2011; inhibition, % (concentration not given with the values); 330,000 compounds, 0.33% hits; purified proteasome/UCH37; Ubiquitin carboxyl-terminal hydrolase isozyme L5 (Homo sapiens), Q9Y5K5;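 active = mean inhibition over replicate wells above about 20%, limit read from the data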;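 note: 0% = compound-free wells with enzyme and 100% = wells lacking proteasome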
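assay system = human UCH37 enzyme supplied as purified proteasome complex | amount = proteasome at 0.15 nM in the dispensed enzyme solution | schedule = 30 min compound-proteasome preincubation then 25 min substrate reaction, room temperature | measured by = fluorescence, ex 355 nm, em 460 nm | benchmarks = no-proteasome wells (full inhibition) and compound-free wells (no inhibition)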
Fh CTSL1 inh: Fasciola hepatica cathepsin L1 inhibitors, primary screen, counter-screen for PFM18AAP inhibitor project, biochemical, QFRET, fluorogenic peptide substrate | recombinant F. hepatica cathepsin L1, Z-Leu-Arg-MCA fluorescence | 300,000 compounds, 0.49% hits | inhibition, % at 5.96 µM | AID 1906, 2009;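 active = inhibition above the mean of all tested compounds plus 3 SD, set per screening campaign, cut at about 17% in these data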;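 note: 0% = plate median of test compound wells and 100% = 1 µM Z-Phe-Ala-diazomethylketone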
PAD4 FP inh: human PAD4 inhibitors, primary screen, biochemical, fluorescence polarization, 1536-well format; 330,000 compounds, 0.41% hits; inhibition, % at 6.36 µM; recombinant PAD4, RCA probe fluorescence polarization;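 active = percent inhibition above a cutoff equal to the mean of all tested compounds plus 3 SD, cut at about 15% in these data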;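 note: 0% = PAD4 with RCA probe and DMSO and 100% = probe without PAD4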
Apaf-1 inh: inhibitors of human Apaf-1 apoptosome, primary screen, biochemical, DEVD-Rh110 fluorescence, uHTS; reconstituted apoptosome caspase-3 activity; inhibition, % at 20 µM; 330,000 compounds, 0.71% hits; AID 489030, 2010; active = inhibition of at least 40% at 20 µM;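 note: plate controls were DMSO wells for no effect and DEVD-CHO caspase inhibitor wells for full effect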
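Material: reconstituted apoptosome with Apaf-1, cytochrome c, caspase-9, procaspase-3, dATP; medium: pH 7.5 Hepes buffer with CHAPS, BSA, DTT; also added: cytochrome c and DEVD-Rh110 substrate; timing: 30 min plus 50 min, RT; signal: Rh110 fluorescence intensity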
GSTO1 inh: inhibitors of recombinant GSTO1, primary screen, counter-screen for RBBP9 inhibitor project, biochemical, fluorescence polarization; Glutathione S-transferase omega-1 (Homo sapiens), P78417; inhibition, % at 5.96 µM; 300,000 compounds, 1.1% hits; activity-based probe fluorescence polarization;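 active = inhibition above the campaign mean inhibition plus 3 SD, cut at about 35% in these data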;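 note: 0% = GSTO1-1 with DMSO and 100% = wells lacking GSTO1-1 enzyme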
Target sequence (P78417 whole entry, looked up): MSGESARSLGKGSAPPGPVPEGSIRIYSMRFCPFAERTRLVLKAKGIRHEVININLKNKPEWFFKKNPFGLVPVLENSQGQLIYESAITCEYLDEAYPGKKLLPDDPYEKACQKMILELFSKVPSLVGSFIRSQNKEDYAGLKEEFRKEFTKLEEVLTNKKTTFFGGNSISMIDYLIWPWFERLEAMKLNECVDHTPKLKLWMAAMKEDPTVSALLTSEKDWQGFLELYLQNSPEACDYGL
PP5 primary: PP5 phosphatase inhibitors, primary screen, biochemical, fluorescence. 320,000 compounds, 0.18% hits. inhibition, % at 6.7 µM. purified PP5c, OMFP substrate fluorescence. Serine/threonine-protein phosphatase 5 (Homo sapiens), P53041;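 active = inhibition above the campaign's mean inhibition across all tested compounds plus 3 SD, cut at about 9.5% in these data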;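 note: 0% = DMSO only and 100% = 100 µM cantharidin control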
Target sequence (P53041 whole entry, looked up): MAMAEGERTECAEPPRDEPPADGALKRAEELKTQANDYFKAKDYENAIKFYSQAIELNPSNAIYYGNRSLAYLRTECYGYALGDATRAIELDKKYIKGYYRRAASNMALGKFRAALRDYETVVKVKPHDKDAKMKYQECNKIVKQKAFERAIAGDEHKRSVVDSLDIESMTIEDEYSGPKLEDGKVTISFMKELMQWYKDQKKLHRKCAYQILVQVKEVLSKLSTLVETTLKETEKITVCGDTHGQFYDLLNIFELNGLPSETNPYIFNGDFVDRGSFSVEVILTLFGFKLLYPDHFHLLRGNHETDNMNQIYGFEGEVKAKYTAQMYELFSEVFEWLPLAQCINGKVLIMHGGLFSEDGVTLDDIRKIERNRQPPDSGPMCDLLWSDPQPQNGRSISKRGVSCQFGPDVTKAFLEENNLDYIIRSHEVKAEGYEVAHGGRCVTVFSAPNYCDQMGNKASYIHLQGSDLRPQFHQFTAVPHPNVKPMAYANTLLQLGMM
PP5 inh confirm: PP5 phosphatase inhibitors, confirmation, biochemical, fluorescence, human. shares compounds with PP5 primary. Purified PP5, fluorogenic phosphatase substrate. inhibition, % at 6.7 µM. 460 compounds, 22% hits; in the data active = inhibition above about 9.5%
PP1 counter 3x: PP1 phosphatase inhibitors, counter-screen for PP5 inhibitor project, biochemical, fluorescence, triplicate | shares compounds with PP5 primary | PP1 enzyme, fluorescent phosphatase substrate | inhibition, % at 6.7 µM | 460 compounds, 4% hits | AID 2355, 2010; in the data active = inhibition above about 16%
PAD4 confirm: human PAD4 inhibitors, confirmation, biochemical, fluorescence polarization; shares compounds with PAD4 FP inh; recombinant PAD4, RCA probe fluorescence polarization; inhibition, % at 6.36 µM; 1,200 compounds, 28% hits; AID 488796, 2010;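 active = mean inhibition across replicates above the hit cutoff set by the earlier primary screen, cut at about 15% in these data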;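 note: inhibitors block active-site labeling by the probe so polarization falls; 0% = PAD4 with probe and DMSO and 100% = probe without PAD4 enzyme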
Apaf-1 inh conf2: Apaf-1 inhibitors, single-dose retest, confirmation, biochemical, fluorescence, DEVD-Rh110, 20 µM; reconstituted apoptosome, caspase-3 DEVD-Rh110 fluorescence; AID 504614, 2011; inhibition, % at 20 µM; 1,800 compounds, 25% hits; shares compounds with Apaf-1 inh;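 active = mean inhibition of at least 40% at 20 µM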;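 note: plate controls were DMSO wells for no effect and DEVD-CHO caspase inhibitor control wells for full effect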
Rh110 interf inh: Rh110 fluorescence interference by putative Apaf-1 inhibitors, confirmation, artefact control for Apaf-1 inhibitor project, biochemical, 20 µM; quenched caspase reaction; activation (fluorescence interference), % at 20 µM; shares compounds with Apaf-1 inh; 1,800 tested, under 10 active;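 active = signal rise of 40% or more at 20 µM, treated as a fluorescence artifact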
Fluor interf inh: fluorescence interference of Apaf-1 inhibitor hits, dose response, artefact control for Apaf-1 inhibitor project; IC50, µM; fluorescence interference counterscreen, Apaf-1 assay format; shares compounds with Apaf-1 inh; AID 588538, 2011; 460 tested, under 10 active; call rule not given here
Active calls of the source: *; / = not tested or not shown.

SMILES	UCH37 DUB inh	Fh CTSL1 inh	PAD4 FP inh	Apaf-1 inh	GSTO1 inh	PP5 primary	PAD4 confirm	others
COc1ccc(CC(=O)NN=C(C)CC(=O)NCc2ccco2)cc1OC	2	/	/	/	/	/	/
Cc1cccc(C=NNC(=O)c2ccc(NC(=O)c3ccccc3C)cc2)n1	4	/	/	/	/	/	/
COC(=O)CCC/C=C1/SCC(NC(=O)c2ccccc2)C1NC(C)=O (configuration not stated)	0	3	-3	-2	9	-3	/
CCOc1cc(/C=C2\C(=O)N(CCC#N)N=C2C)ccc1OCC(N)=O	4	-2	57*	58*	54*	0	-6	Apaf-1 inh conf2=4;Rh110 interf inh=-10
CN1CCN(CCCNC(=O)C2CCN(c3nnc(-n4cccc4)s3)CC2)CC1	2	-5	0	16	-8	2	/
O=C(NCCCN1CCOCC1)c1cc(-c2ccccc2)nc2ccccc12	-3	-3	1	-3	0	0	/
Oc1c(Br)cc(Br)cc1C=Nc1ccc2[nH]ncc2c1	-11	2	-12	84*	12	2	/	Apaf-1 inh conf2=34;Rh110 interf inh=7
COc1ccccc1NC(=O)C1C2C=CC(O2)C1C(=O)O (configuration not stated)	/	1	-2	3	2	15*	/	PP5 inh confirm=3;PP1 counter 3x=7
Cn1c(SCC(=O)Nc2ccc(Br)cn2)nnc1C1CC1	4	2	156*	3	4	1	23*
CCOC(=O)c1cc(-c2ccc(/C=C3/C(=O)N(c4ccc(C(=O)O)cc4)N=C3C)o2)ccc1Cl	/	-4	-2	50*	0	-2	/	Apaf-1 inh conf2=30;Rh110 interf inh=7
CCOc1c(Br)cc(C=NNC(=O)c2ccccc2)cc1OC	5	/	/	/	/	/	/
CC(=N/N=C1/NC(=O)CC(C(=O)O)S1)c1ccc(F)cc1 (configuration not stated)	2	/	/	/	/	/	/
Oc1ccccc1Oc1ncc(Br)c(N2CCOCC2)n1	3	6	-2	14	10	-1	/
Cc1ccnc(Sc2ccc([N+](=O)[O-])cc2[N+](=O)[O-])n1	3	-1	22*	-4	27	0	24*
Cc1csc(NC(=O)CSc2ncnc3c2cnn3-c2ccccc2Cl)n1	0	1	15*	11	-24	-1	8
Cc1ccc(-n2c(N)c(C#N)c(-c3ccccc3)c(C#N)c2=O)cc1	-110	2	-8	-3	-7	1	/
COC(=O)c1cccc(NC(=O)CSc2nc(O)c(-c3ccccc3)c(=O)[nH]2)c1	15	-3	18*	10	8	1	20*
O=C(N/N=C\c1c(O)ccc2ccccc12)c1ccc(Cn2cccn2)o1	/	2	-5	-1	13	19*	/	PP5 inh confirm=-4;PP1 counter 3x=15
Cc1ccccc1C(=O)NNC(=O)CSc1nc2ccccc2c(=O)[nH]1	3	18*	23*	-11	14	2	-4
Fc1ccc(C[n+]2csc3ccccc32)cc1	/	0	21*	-7	9	2	34*
CCCOc1c(Br)cc(C=NO)cc1OC	-2	/	/	/	/	/	/
CC(C)(C)OC(=O)[C@H](CCCCN)NC(=O)c1nc[nH]c1C(=O)N[C@@H](CCCCN)C(=O)OC(C)(C)C	5	/	2	13	/	/	/
Cc1nn(Cc2c(F)c(F)c(F)c(F)c2F)c(C)c1NC(=O)c1ccc(COc2ccc(Cl)cc2Cl)o1	5	17*	0	46*	0	10*	/	PP5 inh confirm=3;PP1 counter 3x=2;Apaf-1 inh conf2=21;Rh110 interf inh=6
COc1ccc(NS(=O)(=O)c2cccc(C(=O)OCC(=O)c3c(N)n(C)c(=O)n(C)c3=O)c2)cc1	4	/	-7	-17	/	/	/
COc1ccc(C=Nn2cnc3c([nH]c4ccc(F)cc43)c2=O)cc1CSc1ccccn1	-2	/	/	/	/	/	/
SMILES	UCH37 DUB inh	Fh CTSL1 inh	PAD4 FP inh	Apaf-1 inh	GSTO1 inh	PP5 primary	PAD4 confirm	others
C=CCn1c(SCC(=O)O)nc2sc(CC)cc2c1=O	3	10	-2	4	-2	1	/
COc1ccc(-c2ncn(CCC#N)c2[N+](=O)[O-])cc1	7	0	-4	-7	5	1	/
NC(=S)NN=Cc1ccc(C=NNC(N)=S)cc1	-5	/	/	/	/	/	/
C=CCN1C=C2C(=O)C(C)(OC(=O)CCC(=O)OC)C(=O)C=C2C=C1C1CC1 (configuration not stated)	5	-2	17*	43*	37*	9	-11	Apaf-1 inh conf2=53*;Rh110 interf inh=2;Fluor interf inh=>100
COC(=O)[C@@H]1CCC(C)[C@@H](c2ccc(C)cc2)N1C(=O)c1ccc(C=NOC(C)c2cn(C(CO)Cc3ccccc3)nn2)cc1 (some centres not stated)	3	/	/	/	/	/	/
CCCN(CC(=O)Nc1ccccc1C)C(=O)COc1ccc2c(c1)CCC2	3	1	0	60*	-3	3	/	Apaf-1 inh conf2=37;Rh110 interf inh=5
C#CCOCCOCCOCCNc1nc(N2CCN(C(=O)[C@H]([C@@H](C)CC)n3cc(CCCN=C(N)N)nn3)CC2)nc(N2CCN(C(=O)[C@H]([C@@H](C)CC)n3cc(CCCN=C(N)N)nn3)CC2)n1	-1	/	/	33	/	/	/
COc1ccc(C2=NN(c3ccccc3)C(=O)/C2=C\c2ccc(O)c(OC)c2)cc1	4	1	67*	90*	54*	0	-2	Apaf-1 inh conf2=17;Rh110 interf inh=4
Oc1ccc(/C=N\Nc2cc(N3CCOCC3)nc(N3CCOCC3)n2)c(O)c1	/	0	-2	85*	26	14*	/	PP5 inh confirm=36*;PP1 counter 3x=0;Apaf-1 inh conf2=60*;Rh110 interf inh=7;Fluor interf inh=>100
Cc1[nH]n2c(=O)cc(-c3ccc([N+](=O)[O-])cc3)nc2c1-c1ccccc1	2	6	2	8	22	1	/
CC(C)c1ccc(C=NNC(=O)c2nnn(-c3nonc3N)c2CSC2=NCCS2)cc1	4	/	/	/	/	/	/
Cc1[nH]c2ccccc2c1C(C#N)(C#N)C1C(=O)c2ccccc2C1=O	-3	3	37*	73*	73*	21*	-1	PP5 inh confirm=8;PP1 counter 3x=1;Apaf-1 inh conf2=45*;Rh110 interf inh=0;Fluor interf inh=>100
Cc1cccc(NC(=O)C2C3C=CC(C4CC34)C2C(=O)O)c1 (configuration not stated)	2	0	-5	-7	10	3	/
